The values below come from PubChem BioAssay.

The nature of experiment [1]: S. cerevisiae growth inhibition in permissive medium (OD615), pilot counter-assay for S. cerevisiae lifespan shortening project, permissive growth control (AID 705). The following applies: OD615, 24 h, at 10 µM, stronger effect = higher value. The essentials:
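System – S. cerevisiae with engineered DeaD lifespan system · Buffer or medium – SC raffinose/galactose permissive medium · Schedule – cells pre-grown 4 h, then 24 h compound exposure, 30 °C humidified · Technique – culture turbidity as optical density at 615 nm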

The nature of experiment [2]: S. cerevisiae growth inhibition in restrictive medium, OD615, pilot screen, restrictive growth control, yeast lifespan reduction project (AID 706;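 active = growth inhibition above a set limit, 3 SD over mean compound inhibition, in both replicates, cut at about 43% in these data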;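 also: modified DeaD lifespan yeast strain shifted to restrictive glucose medium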). To be noted: OD615, 48 h, at 10 µM, stronger effect = higher value. The essentials: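 Material: engineered S. cerevisiae DeaD strain / Medium: glucose-based CSMM-D restrictive medium / Compound: single dose of 10 µM compound final, 0.25% DMSO / Timing: 4 h pre-incubation, 48 h exposure at 30 °C / Technique: OD615 absorbance reading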

Experiment [3] is described as follows: doxorubicin toxicity protection in MRP-1 cells – H69AR cells, CellTiter-Glo, duplicate, MRP-1 activator project, pilot screen (AID 807;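 active = viability increase at or above a cutoff of the median across tested compounds plus 3 SD, cut at about 8.5% in these data, passing the limit was not always enough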;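 also: compound pretreatment 18-22 h then 72 h combined with doxorubicin; 0% = doxorubicin alone and 100% = vehicle without doxorubicin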). The following applies: H69AR viability with doxorubicin, CellTiter-Glo luminescence; at 10 µM; stronger effect = higher value.
Experiment [4] can be described thus: viability of HCT116 without oncogenic beta-catenin – human colon tumor cells, pilot screen (AID 823;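 active = cell viability at or below a set limit in both duplicate runs, the limit being the all-compound median minus 4 SD, cut at about 23% in these data, passing the limit was not always enough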;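 also: 0% = wells killed by 20 µM Hyamine and 100% = untreated DMSO cell wells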). To be noted: HCT116 beta-catenin knockout viability, CellTiter-Glo, 60 h; at 10 µM; stronger effect = lower value.
The nature of experiment [5]: viability of PTEN-null HCT116 cells – cell-based, HCT116 clonal line, CellTiter-Glo, pilot screen (AID 824;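 active = viability at or below 27.92% in each of two runs, the all-compound median minus 4 SD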;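 also: 0% = 20 µM Hyamine control and 100% = vehicle cell control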). To be noted: HCT116 PTEN-deleted viability, 60 h, at 10 µM, stronger effect = lower value.
Experiment [6] in a line: RAM pathway blockade in budding yeast – dse1pr::URA3 reporter, 5-FOA selection, pilot screen (AID 869;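 active = inhibition over a set limit, the all-compound mean plus 3 SD, in both replicate runs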;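 also: 0% = DMSO wells with no growth and 100% = 10 µM 1-NA-PP1 with full growth; RAM network block rescues cells from 5-FOA so hits raise OD615 growth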). The following applies: S. cerevisiae dse1pr::URA3 5-FOA growth, OD615, 2 d; at 10 µM; stronger effect = higher value; strain carries analog-sensitive mutant Cbk1 kinase.
The nature of experiment [7]: RAM signaling pathway blockade in yeast – S. cerevisiae, Pdr1DBD-CYC8 efflux-inhibited sensitized strain, primary screen (AID 1298;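 active = RAM network inhibition above 8.4% in each of two replicates, 3 SD over the compound average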;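 also: 0% = DMSO untreated cells without growth and 100% = 10 µM 1-NA-PP1 full growth; higher means more yeast growth rescued from 5-FOA killing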). The following applies: S. cerevisiae cbk1-as DSE1-URA3 strain, 5-FOA growth OD615, 2 d; at 50 µM; stronger effect = higher value.

Unmarked numbers belong to inactive results. Records with an inconclusive call do not appear. Active and inactive are the calls of the source.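 The calls were made as follows, unless noted: active = growth inhibition above 25% in both replicates, a cutoff set 3 SD above the mean; inconclusive = above 25% in only one replicate; inactive = the rest.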

Consider `COC(=O)c1c(S(N)(=O)=O)c2ccccc2n1C`, for which the figures for the growth inhibition in experiment [1] and in experiment [2] were -2.33% and 2.71%, respectively. For the same molecule, the viability increase in experiment [3] was -1.28%. The viability in experiment [4] is 100%; in experiment [5], 102%. The inhibition in experiment [6] was 1.06%. In addition, the RAM network inhibition in experiment [7] was 4.32%.

As to `CC(C)C(=O)Nc1nnc(-c2ccccc2)o1`, the values for the growth inhibition in experiment [1] and in experiment [2] were -5.24% and -0.51%, respectively. For the same molecule, in experiment [3], the viability increase is -2.2%. Also, the figures for the viability in experiment [4] and in experiment [5] were 102% and 101%, respectively. Further, in experiment [6], the inhibition was 0.64%. In addition, the RAM network inhibition in experiment [7] is -0.68%.

Consider `CCCCCOC(=O)C1=C(C)NC(=O)NC1c1ccccc1OCC` (configuration not stated), for which the growth inhibition in experiment [1] was -2.38%; in experiment [2] it was 11.9%. The viability increase in experiment [3] was -0.2%. The values for the viability in experiment [4] and in experiment [5] were 69.8% and 69.7%, respectively. The inhibition in experiment [6] is 0.45%. The RAM network inhibition in experiment [7] is 1.97%.

For the molecule `CCOC(=O)CN1CC23C=CC(O2)C(C(=O)NC2CCCCCC2)C3C1=O` (configuration not stated), the results for the growth inhibition in experiment [1] and in experiment [2] were -6.04% and 3.45%, respectively. Besides, in experiment [3], the viability increase was -2.93%. Also, the figures for the viability in experiment [4] and in experiment [5] were 99.3% and 94.5%, respectively. In experiment [6], the inhibition was 1.36%. The RAM network inhibition in experiment [7] is 0.37%.

On to `Cc1ccc(NC(=O)c2cnc3scc(C)n3c2=O)c(C)c1`, for which the growth inhibition in experiment [1] was -4.27%; in experiment [2], -12.6%. In experiment [3], the viability increase is -3.97%. For the same molecule, the viability in experiment [4] is 106%; in experiment [5], 96.5%. The inhibition in experiment [6] is -0.14%. Also, in experiment [7], the RAM network inhibition is 1.14%.

In the case of `O=C(CSc1ccc2nnc(-c3ccc(Cl)cc3)n2n1)N1CCN(c2ccccc2)CC1`, the results for the growth inhibition in experiment [1] and in experiment [2] were 20.5% and 63.7% (active), respectively. The viability increase in experiment [3] is -3.11%. The viability in experiment [4] was 96.6%; in experiment [5], 85.5%. The inhibition in experiment [6] was -0.195%. The RAM network inhibition in experiment [7] was 3.08%.

Turning to `COc1ccc(S(=O)(=O)N2CCN(C)CC2)cc1Br`, the growth inhibition in experiment [1] was -1.05%; in experiment [2], 9.22%. The viability increase in experiment [3] is -2.75%. The viability in experiment [4] was 95%; in experiment [5], 92%. Besides, the inhibition in experiment [6] is 1.01%. For the same molecule, the RAM network inhibition in experiment [7] is -0.01%.

`CCC1CC(C)(C(=O)Nc2ccc(S(N)(=O)=O)cc2)OC1=O` (configuration not stated): the growth inhibition was -2.94% in experiment [1] and 3.6% in experiment [2]. Moreover, the viability increase in experiment [3] is 1.12%. For the same molecule, the results for the viability in experiment [4] and in experiment [5] were 102% and 98.1%, respectively. The inhibition in experiment [6] was 1.36%. For the same molecule, the RAM network inhibition in experiment [7] was 3.69%.

For the molecule `O=C(CSc1nnc(Cn2c(=O)sc3ccccc32)n1-c1ccccc1)NCc1ccco1`, the growth inhibition was -3.11% in experiment [1] and -1.47% in experiment [2]. Besides, the viability increase in experiment [3] is -4.7%. For the same molecule, the viability in experiment [4] was 99.5%; in experiment [5], 98.1%. In addition, the inhibition in experiment [6] was 1.22%. For the same molecule, the RAM network inhibition in experiment [7] was 6%.

`O=C(c1ccc(COc2ccccc2Cl)o1)N1CCN(c2ccccc2)CC1`: the growth inhibition in experiment [1] is -15.6%; in experiment [2], -13.4%. For the same molecule, the viability increase in experiment [3] was -4.18%. Also, the viability in experiment [4] is 61.7%; in experiment [5], 69.7%. Also, in experiment [6], the inhibition is 2.33%. The RAM network inhibition in experiment [7] was 5.58%.

Regarding `CCSc1nc2c(cnn2-c2ccc(C)c(C)c2)c(=O)[nH]1`, the growth inhibition was -2.47% in experiment [1] and -2.05% in experiment [2]. Moreover, the viability increase in experiment [3] is -1%. Moreover, the viability in experiment [4] was 98.8%; in experiment [5], 94.2%. The inhibition in experiment [6] is 1.42%. Further, in experiment [7], the RAM network inhibition was 7.85%.

Take `O=S(=O)(NCCc1cn2ccccc2n1)c1ccc2c(c1)OCCO2`: the growth inhibition in experiment [1] was -2.27%; in experiment [2], -2.71%. Besides, the viability increase in experiment [3] is -2.56%. Besides, the viability in experiment [4] was 105%; in experiment [5] it was 97%. Besides, in experiment [6], the inhibition is 1.62%. The RAM network inhibition in experiment [7] was 2.25%.

On to `CCCCNC(=O)c1ccc2nc(-c3ccco3)c(-c3ccco3)nc2c1`, for which the values for the growth inhibition in experiment [1] and in experiment [2] were -4.73% and -6.49%, respectively. Also, the viability increase in experiment [3] is -1.69%. The viability in experiment [4] was 104%; in experiment [5], 97.5%. In experiment [6], the inhibition was 1.85%. Also, the RAM network inhibition in experiment [7] is 1.63%.

Take `COc1ccc(NC(=O)c2cc3ccccc3o2)cc1`: the figures for the growth inhibition in experiment [1] and in experiment [2] were -7.97% and 10.6%, respectively. In addition, the viability increase in experiment [3] is -4.64%. The viability was 86.6% in experiment [4] and 75.8% in experiment [5]. In experiment [6], the inhibition was 0.89%. Moreover, the RAM network inhibition in experiment [7] was -1.4%.

`Cn1c(=O)oc2cc(S(=O)(=O)NC(Cc3ccccc3)C(=O)N3CCCCC3)ccc21` (configuration not stated): the growth inhibition is -6.13% in experiment [1] and -11.9% in experiment [2]. For the same molecule, the viability increase in experiment [3] is -2.55%. The figures for the viability in experiment [4] and in experiment [5] were 109% and 98.6%, respectively. Moreover, in experiment [6], the inhibition is 2.8%. In addition, the RAM network inhibition in experiment [7] was 2.02%.

As for `C=CCn1c(=N)n(CC(O)COc2ccccc2OC)c2ccccc21` (configuration not stated), the growth inhibition in experiment [1] is -4.97%; in experiment [2] it was 0.15%. Besides, the viability increase in experiment [3] was -4.19%. Besides, the figures for the viability in experiment [4] and in experiment [5] were 73.9% and 77.4%, respectively. Also, in experiment [6], the inhibition was 1.92%. Besides, in experiment [7], the RAM network inhibition is 1.07%.
